From ChEMBL document CHEMBL4190262, “Tuning of β-glucosidase and α-galactosidase inhibition by generation and in situ screening of a library of pyrrolidine-triazole hybrid molecules” (Eur J Med Chem, 2017)
Activity calls are given as the source filed them. The calls are words filed in the database; no cut-off is given here.

Legend:
[1] = Inhibition of bovine liver beta-glucosidase using p-nitrophenyl glycopyranoside preincubated for 5 mins followed by substrate addition measured after 20 mins by visible absorption spectroscopic method; parameters: species or system Bos taurus
Procedure, shortened: (§1)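 IC50 determined only for compounds giving ≥80% inhibition at 1 mM, read from plots of % inhibition versus inhibitor concentration. p-Nitrophenyl glycopyranoside substrate (10 mM solution) at the enzyme's optimal pH, with 0.01–0.5 units/mL enzyme. 5 min rt preincubation with enzyme, then 20 min at 37 °C. Borate stop (pH 9.8), absorbance at 405 nm. Duplicates averaged.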

[2] = tested on: Oryza sativa; test: Inhibition of rice alpha-glucosidase at 1 mM using p-nitrophenyl glycopyranoside preincubated for 5 mins followed by substrate addition measured after 20 mins by visible absorption spectroscopic method relative to control
Procedure, shortened: (§2)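 Test compound at 1 mM in well. Mix: 0.01–0.5 units/mL enzyme plus 10 mM p-nitrophenyl glycopyranoside (aqueous solution), buffered to the enzyme's optimal pH. Enzyme and inhibitor preincubated 5 min at rt. Substrate then added and incubated 20 min at 37 °C. Stopped with sodium borate (pH 9.8). p-Nitrophenolate read at 405 nm. Duplicates averaged.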

[3] = tested on: Aspergillus niger; test: Inhibition of Aspergillus niger amyloglucosidase at 1 mM using p-nitrophenyl glycopyranoside preincubated for 5 mins followed by substrate addition measured after 20 mins by visible absorption spectroscopic method relative to control; procedure, shortened: as §2
[4] = species on record: Bos taurus; test: Inhibition of bovine kidney alpha-L-fucosidase at 1 mM using p-nitrophenyl glycopyranoside preincubated for 5 mins followed by substrate addition measured after 20 mins by visible absorption spectroscopic method relative to control; procedure, shortened: as §2
[5] = biological target: T1, Alpha-mannosidase (Canavalia ensiformis) (UniProt C0HJB3); test: Inhibition of jack bean alpha-mannosidase at 1 mM using p-nitrophenyl glycopyranoside preincubated for 5 mins followed by substrate addition measured after 20 mins by visible absorption spectroscopic method relative to control; procedure, shortened: as §2
T1 sequence (whole entry): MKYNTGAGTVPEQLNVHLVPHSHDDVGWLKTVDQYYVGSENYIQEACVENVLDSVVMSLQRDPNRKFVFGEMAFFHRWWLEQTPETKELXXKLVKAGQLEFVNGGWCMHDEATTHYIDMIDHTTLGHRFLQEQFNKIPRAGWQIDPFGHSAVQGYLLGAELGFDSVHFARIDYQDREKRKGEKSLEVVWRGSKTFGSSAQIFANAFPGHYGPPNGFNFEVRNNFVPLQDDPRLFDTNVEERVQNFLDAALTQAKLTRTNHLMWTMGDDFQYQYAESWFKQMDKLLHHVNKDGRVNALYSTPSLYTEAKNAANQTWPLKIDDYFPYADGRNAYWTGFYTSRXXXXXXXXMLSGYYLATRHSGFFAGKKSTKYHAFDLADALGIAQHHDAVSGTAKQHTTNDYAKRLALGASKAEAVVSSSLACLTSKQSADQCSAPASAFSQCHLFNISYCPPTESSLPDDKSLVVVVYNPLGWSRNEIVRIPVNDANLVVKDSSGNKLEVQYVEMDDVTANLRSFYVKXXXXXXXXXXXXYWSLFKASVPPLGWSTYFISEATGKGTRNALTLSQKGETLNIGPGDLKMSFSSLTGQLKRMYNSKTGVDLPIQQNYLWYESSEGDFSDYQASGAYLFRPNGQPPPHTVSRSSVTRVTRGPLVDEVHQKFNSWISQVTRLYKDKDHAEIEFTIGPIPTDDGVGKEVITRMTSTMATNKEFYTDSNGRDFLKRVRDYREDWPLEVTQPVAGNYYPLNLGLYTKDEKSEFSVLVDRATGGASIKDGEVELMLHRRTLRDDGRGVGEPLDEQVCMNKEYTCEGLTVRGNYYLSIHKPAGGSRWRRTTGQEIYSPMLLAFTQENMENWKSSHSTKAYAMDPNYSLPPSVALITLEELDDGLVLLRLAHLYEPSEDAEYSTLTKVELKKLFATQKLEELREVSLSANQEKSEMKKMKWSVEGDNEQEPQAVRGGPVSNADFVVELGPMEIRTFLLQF

[6] = biological target: Beta-galactosidase (Escherichia coli) (UniProt Q8VNN2); test: Inhibition of Escherichia coli beta-galactosidase at 1 mM using p-nitrophenyl glycopyranoside preincubated for 5 mins followed by substrate addition measured after 20 mins by visible absorption spectroscopic method relative to control; procedure, shortened: as §2
[7] = biological target: Alpha-galactosidase (Coffea arabica) (UniProt Q42656); test: Inhibition of coffee beans alpha-galactosidase at 50 uM using p-nitrophenyl glycopyranoside preincubated for 5 mins followed by substrate addition measured after 20 mins by visible absorption spectroscopic method relative to control
Procedure, shortened: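 Crude triazoles from in situ CuAAC (ascorbate/CuSO4, 24 h rt, water-diluted) were screened at 50 μM per well, assuming full conversion. Enzyme was coffee bean α-galactosidase at pH 6, 37 °C, with p-nitrophenyl glycoside substrate and 405 nm read-out. Blanks of CuSO4, ascorbate and each alkyne were run.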

[8] = tested on: Prunus dulcis; test: Inhibition of almond beta-glucosidase at 1 mM using p-nitrophenyl glycopyranoside preincubated for 5 mins followed by substrate addition measured after 20 mins by visible absorption spectroscopic method relative to control; procedure, shortened: as §2
[9] = species on record: Bos taurus; test: Inhibition of bovine liver beta-glucosidase at 1 mM using p-nitrophenyl glycopyranoside preincubated for 5 mins followed by substrate addition measured after 20 mins by visible absorption spectroscopic method relative to control; procedure, shortened: as §2
[10] = Inhibition of almond beta-glucosidase using p-nitrophenyl glycopyranoside preincubated for 5 mins followed by substrate addition measured after 20 mins by visible absorption spectroscopic method; parameters: species or system Prunus dulcis; procedure, shortened: as §1
[11] = tested on: Prunus dulcis; test: Inhibition of almond beta-glucosidase at 10 uM using p-nitrophenyl glycopyranoside preincubated for 5 mins followed by substrate addition measured after 20 mins by visible absorption spectroscopic method relative to control
Procedure, shortened: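 Crude click-reaction products screened in situ. Azide (final 15 mM) was reacted with each alkyne using sodium ascorbate/CuSO4 in tBuOH–H2O for 24 h at rt, then diluted with water. Tested at 10 μM per well, assuming quantitative conversion, against almond β-glucosidase at pH 5, 37 °C. p-Nitrophenyl glycoside read-out at 405 nm.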

[12] = biological target: Alpha-galactosidase (Coffea arabica) (UniProt Q42656); test: Inhibition of coffee beans alpha-galactosidase at 1 mM using p-nitrophenyl glycopyranoside preincubated for 5 mins followed by substrate addition measured after 20 mins by visible absorption spectroscopic method relative to control; procedure, shortened: as §2

Alpha-galactosidase (Coffea arabica), sequence (Q42656 16-378 limits assumed): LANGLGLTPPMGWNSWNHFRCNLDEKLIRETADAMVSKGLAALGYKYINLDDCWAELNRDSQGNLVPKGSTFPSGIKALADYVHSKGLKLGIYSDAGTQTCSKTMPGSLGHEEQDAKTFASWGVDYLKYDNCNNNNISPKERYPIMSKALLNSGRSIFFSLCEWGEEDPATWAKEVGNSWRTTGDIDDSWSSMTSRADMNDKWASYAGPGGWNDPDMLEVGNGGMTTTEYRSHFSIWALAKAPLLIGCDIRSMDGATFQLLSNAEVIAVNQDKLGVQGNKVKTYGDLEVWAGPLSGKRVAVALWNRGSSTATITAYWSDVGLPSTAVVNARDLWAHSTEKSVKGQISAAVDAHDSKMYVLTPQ
Beta-galactosidase (Escherichia coli), sequence (Q8VNN2 whole entry, looked up): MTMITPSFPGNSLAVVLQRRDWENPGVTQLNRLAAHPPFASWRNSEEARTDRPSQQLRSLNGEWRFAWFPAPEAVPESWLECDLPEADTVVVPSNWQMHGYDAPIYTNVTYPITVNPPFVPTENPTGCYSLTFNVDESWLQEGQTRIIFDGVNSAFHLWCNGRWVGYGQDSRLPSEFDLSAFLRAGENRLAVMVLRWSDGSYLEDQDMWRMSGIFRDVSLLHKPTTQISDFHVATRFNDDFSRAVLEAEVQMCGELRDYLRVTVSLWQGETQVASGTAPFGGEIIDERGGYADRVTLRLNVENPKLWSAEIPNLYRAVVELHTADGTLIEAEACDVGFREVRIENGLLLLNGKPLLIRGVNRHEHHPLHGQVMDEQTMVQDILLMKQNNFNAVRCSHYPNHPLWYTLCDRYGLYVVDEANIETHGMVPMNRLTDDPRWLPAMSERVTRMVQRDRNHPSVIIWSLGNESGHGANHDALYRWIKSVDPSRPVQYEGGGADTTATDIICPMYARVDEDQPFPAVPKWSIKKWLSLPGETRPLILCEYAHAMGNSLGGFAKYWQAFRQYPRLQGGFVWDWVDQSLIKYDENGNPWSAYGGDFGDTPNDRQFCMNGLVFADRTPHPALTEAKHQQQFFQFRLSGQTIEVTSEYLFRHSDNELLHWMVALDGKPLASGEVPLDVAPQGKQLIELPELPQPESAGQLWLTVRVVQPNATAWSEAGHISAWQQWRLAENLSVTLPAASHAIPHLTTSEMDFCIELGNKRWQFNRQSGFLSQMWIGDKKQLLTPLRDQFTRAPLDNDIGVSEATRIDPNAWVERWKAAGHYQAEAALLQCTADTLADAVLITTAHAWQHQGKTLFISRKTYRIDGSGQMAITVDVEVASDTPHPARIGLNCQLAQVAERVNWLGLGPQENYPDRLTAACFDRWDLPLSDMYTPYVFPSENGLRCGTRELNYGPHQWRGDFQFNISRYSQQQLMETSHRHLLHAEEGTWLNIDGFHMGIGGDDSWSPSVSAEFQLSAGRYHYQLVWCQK

IC50 [1] [µM] | inhibition [2] | inhibition [3] | inhibition [4] [%] | inhibition [5] | inhibition [6] | inhibition [7] [%] | inhibition [8] [%] | inhibition [9] [%] | IC50 [10] [µM] | inhibition [11] [%] | inhibition [12] [%] | SMILES
240 | inactive | inactive | 17 | inactive | inactive | 62 | < 53 | – | – | – | – | O[C@@H]1[C@H](O)CN[C@@H]1Cn1cc(-c2ccccc2)nn1
– | inactive | 38% | 40 | inactive | inactive | – | 97 | < 50 | 8 | 72 | < 50 | O[C@@H]1[C@H](O)CN[C@H]1Cn1cc(-c2ccccc2)nn1
